TRPC4 block = inhibitors of mouse TRPC4 channel, primary screen, Fluo4 calcium, HEK293 TRPC4beta/mu-opioid cells. DAMGO-evoked Fluo4 calcium flux; active compounds read low. B-score at 10 µM. hit rate 0.39% among 300,000;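 active = B-score over 3 SD under the library average, no early fluorescence shift, positive overall ratio signal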
Target sequence (Q9QUQ5 whole entry, looked up): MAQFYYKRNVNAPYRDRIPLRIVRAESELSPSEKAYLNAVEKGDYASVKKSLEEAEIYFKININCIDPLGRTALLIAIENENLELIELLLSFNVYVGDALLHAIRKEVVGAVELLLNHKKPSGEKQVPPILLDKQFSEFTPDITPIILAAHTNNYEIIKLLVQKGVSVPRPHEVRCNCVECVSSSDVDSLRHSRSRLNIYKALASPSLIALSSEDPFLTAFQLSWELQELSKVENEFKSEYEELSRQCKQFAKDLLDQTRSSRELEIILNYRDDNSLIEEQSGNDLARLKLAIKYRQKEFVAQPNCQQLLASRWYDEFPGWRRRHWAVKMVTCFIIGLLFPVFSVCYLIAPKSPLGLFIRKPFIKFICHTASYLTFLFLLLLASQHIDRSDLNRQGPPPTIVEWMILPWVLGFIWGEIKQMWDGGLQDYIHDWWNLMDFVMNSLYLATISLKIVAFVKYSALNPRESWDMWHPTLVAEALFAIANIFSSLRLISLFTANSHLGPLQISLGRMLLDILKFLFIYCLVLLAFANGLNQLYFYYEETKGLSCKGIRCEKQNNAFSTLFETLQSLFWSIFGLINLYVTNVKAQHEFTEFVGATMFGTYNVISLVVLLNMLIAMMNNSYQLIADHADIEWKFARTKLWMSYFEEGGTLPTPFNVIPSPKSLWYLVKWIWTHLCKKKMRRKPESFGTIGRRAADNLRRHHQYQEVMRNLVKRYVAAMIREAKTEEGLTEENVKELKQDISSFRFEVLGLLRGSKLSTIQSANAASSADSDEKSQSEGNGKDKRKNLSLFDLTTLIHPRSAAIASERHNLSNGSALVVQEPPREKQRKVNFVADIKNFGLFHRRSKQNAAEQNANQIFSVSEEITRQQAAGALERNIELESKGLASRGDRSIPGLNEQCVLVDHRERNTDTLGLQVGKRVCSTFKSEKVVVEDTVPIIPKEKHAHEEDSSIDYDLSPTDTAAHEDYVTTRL
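Signal: kinetic Fluo4 fluorescence imaging of calcium influx. Material: stable TRPC4beta/mu-opioid receptor HEK293 cells. Probe or stimulus: DAMGO in two steps, submaximal then maximal.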
TRPC6 act = mouse TRPC6 channel activators, primary screen, cell-based, HEK293, membrane potential dye | Short transient receptor potential channel 6 (Mus musculus), Q61143 | HEK293-TRPC6 membrane potential dye fluorescence; active compounds read high | B-score at 10 µM | hit rate 0.13% among 310,000;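 active = B-score of the integrated fluorescence ratio above library mean plus 3 SD, and starting fluorescence ratio within library mean plus 5 SD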;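 note: higher score means more depolarization so channel activation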
TRPC4 agonist = activators of mouse TRPC4 channel, primary screen, Fluo4 calcium, HEK293 TRPC4beta/mu-opioid cells. Short transient receptor potential channel 4 (Mus musculus), Q9QUQ5. Fluo4 calcium fluorescence; active compounds read high. B-score at 10 µM. hit rate 0.49% among 310,000. AID 2237, 2010;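 active = B-score above 5 SD of library B-scores, and initial fluorescence ratio not above library mean plus 5 SD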;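 note: positive B-score marks a calcium rise read as TRPC4 activation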
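Assay system: HEK293 stable line with TRPC4beta plus mu-opioid receptor; schedule: 45 min room-temperature Fluo4 loading, 110 s read; technique: kinetic Fluo4 calcium fluorescence; evaluation: integrated baseline-normalised fluorescence ratio, converted to per-well B score; controls: buffer (low) and maximal DAMGO (high)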
TRPC6 inhibitor = mouse TRPC6 channel inhibitors, primary screen, cell-based, HEK293, membrane potential dye; hit rate 1.1% among 310,000; AID 2553, 2010; ACh-evoked depolarization; active compounds read low; Short transient receptor potential channel 6 (Mus musculus), Q61143; B-score at 10 µM;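 active = B-score under library mean minus 3 SD, initial fluorescence not abnormally high, positive integrated signal ratio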;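 note: B-score derived from integrated fluorescence ratio over the kinetic read; more negative B-score means stronger inhibition of depolarization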
TRPC4 PAM = positive allosteric modulators of TRPC4, primary screen, cell-based, mouse TRPC4beta, HEK293 mu-opioid, Fluo-4 calcium. DAMGO EC20, Fluo-4 Ca2+ flux; active compounds read high. AID 2227, 2009. Short transient receptor potential channel 4 (Mus musculus), Q9QUQ5. B-score at 10 µM. hit rate 0.42% among 310,000;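 active = B-score of calcium response area above 5 SD of library B-scores, with initial fluorescence ratio within 5 SD of library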
A number is an active result. Compounds with a hit are over-represented: about 2.3% of the library has one in this group of screens.

`Cc1n[nH]c(C)c1CCCCOc1ccccc1` gave TRPC4 block -7, TRPC6 act inactive, TRPC4 agonist inactive, TRPC6 inhibitor inactive and TRPC4 PAM inactive.
For COc1cc(/C=C/C(=O)OCC(=O)Nc2oc(C)c3c(C)n[nH]c(=O)c23)ccc1OC(F)F the results were TRPC4 block inactive, TRPC6 act inactive, TRPC4 agonist inactive, TRPC6 inhibitor inactive and TRPC4 PAM inactive.
CCN1CCCC1CNC(=O)c1csc2c1CCCC2 (stereo unspecified) was read as TRPC4 block inactive, TRPC6 act inactive, TRPC4 agonist 79, TRPC6 inhibitor inactive and TRPC4 PAM inactive.
Cc1c(N(C)S(=O)(=O)c2cc(C(=O)NCC3CCCO3)ccc2Cl)c(=O)n(-c2ccccc2)n1C (stereo unspecified) was read as TRPC4 block -7, TRPC6 act inactive, TRPC4 agonist inactive, TRPC6 inhibitor inactive and TRPC4 PAM inactive.
`CCCn1c(Nc2ccccc2C)nc2ccccc21` gave TRPC4 block -5, TRPC6 act inactive, TRPC4 agonist inactive, TRPC6 inhibitor inactive and TRPC4 PAM inactive.
For O=C(NC1CCCCC1)C(c1ccc(F)cc1)N(Cc1ccco1)C(=O)Cn1nnc2ccccc21 (stereo unspecified) the results were TRPC4 block inactive, TRPC6 act inactive, TRPC4 agonist inactive, TRPC6 inhibitor inactive and TRPC4 PAM inactive.
Screening COc1cc(C(=O)NNC(=O)CNC(=O)c2ccc(Br)o2)cc(OC)c1OC returned TRPC4 block inactive, TRPC6 act inactive, TRPC4 agonist inactive, TRPC6 inhibitor inactive and TRPC4 PAM inactive.
For COc1cc(NC(=O)c2ccc(=O)[nH]n2)cc(OC)c1OC the results were TRPC4 block inactive, TRPC6 act inactive, TRPC4 agonist inactive, TRPC6 inhibitor inactive and TRPC4 PAM inactive.
Screening Cc1[nH]nc(N)c1N=Nc1ccc(Br)cc1 returned TRPC4 block inactive, TRPC6 act inactive, TRPC4 agonist inactive, TRPC6 inhibitor -5.58 and TRPC4 PAM inactive.
`CN(C)c1ccc(NC(=O)CN2CCC(O)(c3ccccc3)CC2)cc1` gave TRPC4 block inactive, TRPC6 act inactive, TRPC4 agonist inactive, TRPC6 inhibitor inactive and TRPC4 PAM inactive.
For COc1cccc(/C=C/c2n[nH]c(=O)c(C#N)c2C)c1 the results were TRPC4 block inactive, TRPC6 act inactive, TRPC4 agonist inactive, TRPC6 inhibitor inactive and TRPC4 PAM inactive.
Screening O=S(=O)(c1ccccc1)N1CCN(c2ccnc3cc(Cl)ccc23)CC1 returned TRPC4 block inactive, TRPC6 act inactive, TRPC4 agonist inactive, TRPC6 inhibitor inactive and TRPC4 PAM 13.
For Brc1ccc(OCc2ccccc2)c(CNCc2ccncc2)c1 the results were TRPC4 block -5, TRPC6 act inactive, TRPC4 agonist inactive, TRPC6 inhibitor inactive and TRPC4 PAM inactive.
Screening Cc1ccc(-c2c(C(=O)N/N=C/c3c[nH]c4ccccc34)nnn2-c2nonc2N)cc1 returned TRPC4 block inactive, TRPC6 act inactive, TRPC4 agonist inactive, TRPC6 inhibitor inactive and TRPC4 PAM inactive.
`CC(C)c1ccc(S(=O)(=O)N2CCN(C(=O)C3CCCC3)CC2)cc1` gave TRPC4 block inactive, TRPC6 act inactive, TRPC4 agonist inactive, TRPC6 inhibitor inactive and TRPC4 PAM inactive.
For Cc1ccc(OCC(=O)NC2CCS(=O)(=O)C2)c([N+](=O)[O-])n1 (stereo unspecified) the results were TRPC4 block inactive, TRPC6 act inactive, TRPC4 agonist inactive, TRPC6 inhibitor inactive and TRPC4 PAM inactive.
Screening COc1ccc(OC)c(S(=O)(=O)n2ccnc2C(C)C)c1 returned TRPC4 block inactive, TRPC6 act inactive, TRPC4 agonist inactive, TRPC6 inhibitor inactive and TRPC4 PAM inactive.
O=C(NCC1CC1)c1cc(-c2ccccc2)nn1CC1CC(c2cccnc2)=NO1 (stereo unspecified) was read as TRPC4 block inactive, TRPC6 act inactive, TRPC4 agonist inactive, TRPC6 inhibitor inactive and TRPC4 PAM inactive.
COc1cc(C2NC(=S)NC(C)=C2C(=O)Nc2cc(C)cc(C)c2)ccc1O (stereo unspecified) was read as TRPC4 block inactive, TRPC6 act inactive, TRPC4 agonist inactive, TRPC6 inhibitor inactive and TRPC4 PAM 10.
COc1ccc(OC)c(NC(=O)CSc2nccn2Cc2ccco2)c1 was read as TRPC4 block inactive, TRPC6 act inactive, TRPC4 agonist inactive, TRPC6 inhibitor inactive and TRPC4 PAM inactive.

Compound activity from PubChem.
